FXN GAA850 act – increases GAA850 frataxin promoter reporter activity; HEK293 lucGAA850 FXN promoter luciferase reporter, 24 h; percent of 10 µM SAHA response; activation, % at 6 µM; 0.56% of 360,000 active;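 active = activation above the average of all compounds screened plus 3 SD, cutoff fixed separately per campaign, cut at about 7.5% in these data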;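 note: 0% = DMSO wells and 100% = 10 µM SAHA wells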
AHR activator – activators of human aryl hydrocarbon receptor; P35869; AHR-responsive luciferase reporter cells, luminescence; activation, % at 5 µM; 2.5% of 320,000 active; AID 2796; in the data active = activation above about 47%;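 note: 0% = vehicle wells and 100% = reference agonist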
GASC-1 inh – human JMJD2C demethylase inhibition | Q9H3R0 | GST-JMJD2C(1-420) H3K9me3 demethylation, DELFIA europium | inhibition, % at 2.35 µM | 0.069% of 330,000 active | AID 2099;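 active = more than half of a compound's replicate wells show inhibition beyond 50%, single wells judged on their own value; inconclusive = some, but no more than half, of replicates pass 50% inhibition; inactive = no replicate passes 50% inhibition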;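 note: signal counts dimethyl H3K9 product captured on neutravidin plate; 0% = median of DMSO wells and 100% = 0.3 times that DMSO median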
SR-BI uptake up – activators of SR-BI mediated HDL lipid uptake | AID 504775 | activation, % at 12.5 µM | CHO ldlA[mSR-BI] cells, DiI-HDL uptake fluorescence, 3 h; 100 = double the neutral-control signal | 0.096% of 320,000 active;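 active = mean replicate activation of at least 60% and every replicate at or above 60%; inconclusive = mean or all-replicate condition met, but not both; inactive = mean below 60% and not all replicates reaching 60%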;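 note: 0% = median plate neutral-control signal and 100% = twice that signal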
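Assay system: CHO ldlA[mSR-BI] cells, LDL receptor-null, SR-BI overexpressing; medium: Ham's F12 with 0.5% BSA, HEPES 25 mM, pH 7.4; also added: DiI-HDL 10 µg/mL; timing: 3 h uptake period with compound, 37 °C; signal: DiI fluorescence, bottom read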
SR-BI HDL uptake – blocks mouse SR-BI lipid uptake from DiI-HDL; AID 488896; inhibition, % at 12.5 µM; ldlA[mSR-BI] CHO cells, DiI-HDL uptake fluorescence, 3 h; 0.96% of 320,000 active; Q61009;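 active = mean replicate inhibition of at least 70% and a set share of replicates each scoring 70 or more; inconclusive = meets just one of the two criteria; inactive = fails both criteria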;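 note: 0% = median of neutral control wells and 100% = median of positive control wells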
An asterisk follows results filed as active; ? = inconclusive; · = not tested or not shown. Rows were chosen to be rich in hits. Some 3.7% of all compounds tested hit in one or more screens of this group.

SMILES	FXN GAA850 act	AHR activator	GASC-1 inh	SR-BI uptake up	SR-BI HDL uptake
COc1ccc([C@@H]2[C@@H]3C(=O)N(C(C)(C)C)C(=O)[C@@H]3[C@]3(C)C(=O)N(c4cccc(C)c4)C(=O)N23)cc1	3.8	0.6	-1.4	14.4	-14.4
COc1cc(C(=O)N2CCC2(C)C(=O)NC(C)C)cc(OC)c1OC (configuration not stated)	-1.9	·	·	·	·
COC(=O)c1cc(OC)c(OC)cc1NC(=O)c1cccc(OC)c1OC	1.1	2.6	-2.1	-71.6	71.6*
Cc1cc(C(=O)OCC(=O)NCCCN2CCCC2=O)c2ccccc2n1	1.2	4.1	-4.0	-1.3	1.3
Cc1nn(Cc2ccccc2)c(Cl)c1C(=O)OCC#N	2.1	0.4	2.1	10.5	-10.5
CCCNC(=O)Nc1ccc(C(F)(F)F)cc1	1.1	2.8	-37.3	-1.8	1.8
COc1cccc(C(=O)N/N=c2\sc3ccccc3n2C)c1	0.9	72.5*	0.2	53.3	-53.3
CC(C)CCNC(=O)CN(Cc1ccccc1Cl)C(=O)CCC(=O)Nc1ccccn1	0.3	-6.2	-9.4	·	·
COc1cc(/C=N/n2cc(-c3ccccc3)[nH]c2=S)cc(OC)c1O	-0.6	23.0	0.7	-16.9	16.9
CCOc1ccccc1C(=O)NCC(=O)OCCCOC(=O)CNC(=O)c1ccccc1OCC	1.7	2.6	0.1	-84.4	84.5*
COc1ccc(-c2cc(-c3ccccc3O)[nH]n2)cc1	4.6	26.0	-8.9	-55.3	55.3
CCOC(=O)C(CC)/C(C)=N\NC(=O)c1ccccc1O (configuration not stated)	2.7	55.6*	11.0	-58.8	58.8
COc1cccc(/C=N\NC(=O)c2ccc(Cn3cc(Br)c([N+](=O)[O-])n3)o2)c1O	-7.8	7.3	3.8	-101.0	101.0*
CCOc1ccccc1C(=O)Nc1nnc(C(C)C)s1	1.9	57.3*	-22.0	-3.8	3.8
COc1ccc(C(=O)CC(=O)C(=O)Nc2cc(Cl)c(OC)cc2OC)cc1	-0.1	76.8*	0.6	·	·
O=C(/C=C/NNC(=O)c1ccc(Cl)cc1)c1ccccc1	1.6	7.5	1.5	-111.5	111.5*
CN(C)CCCn1c2c(c(SCC(=O)Nc3cccc4ccccc34)nc1=O)CCCC2	1.8	0.4	1.8	10.7	-10.7
N#Cc1ccccc1NC(=O)c1ccccc1OCC(=O)Nc1ccc2c(c1)oc1ccccc12	-0.6	10.4	-4.8	-8.2	8.2
NC(=S)N/N=C1\CCSc2ccc(Cl)cc21	-1.6	-5.0	-12.6	-81.2	81.2*
CNC(=S)NNC(=O)c1oc2nc(-c3ccccc3)cc(C)c2c1N	2.4	56.2*	7.9	10.9	-10.9
O=C(O)CCc1ccc(S(=O)(=O)Nc2ccccc2N2CCCCC2)cc1	-2.1	1.5	0.1	19.6	-19.6
Cc1ccc2[nH]c3c(c2c1)CCN1C(=O)OC(C)(C)C31C (configuration not stated)	-0.7	4.2	-1.6	-20.8	20.8
CC1Cc2nc(SCC(=O)Nc3nc4ccccc4s3)n(C)c(=O)c2S1 (configuration not stated)	2.0	60.3*	1.2	4.4	-4.4
O=C(Oc1coc(CSc2nnc(NC(=O)C3CC3)s2)cc1=O)c1c(F)cccc1F	1.6	-2.4	8.6	11.9	-11.9
CC1=NN=C(c2ccccc2)C(c2c[nH]c3ccccc23)N1O (configuration not stated)	-0.3	68.1*	1.2	-17.0	17.0
SMILES	FXN GAA850 act	AHR activator	GASC-1 inh	SR-BI uptake up	SR-BI HDL uptake
CCOC(=O)c1c(C)[nH]c(C(=O)OCC(=O)Nc2sccc2C(N)=O)c1C	-6.9	53.4*	-6.4	-43.2	43.2
CCCCN1C2=C(C(=O)CCC2)C(c2ccc(Cl)c(Cl)c2)C2=C1c1ccccc1C2=O (configuration not stated)	0.2	8.7	0.1	-85.3	85.3*
C/C(=N\Nc1cc(N2CCOCC2)ncn1)c1cccc([N+](=O)[O-])c1	5.0	37.4	6.2	-27.9	27.9
COc1ccccc1NC(=O)Nc1nc(CC(=O)N2CCN(c3ccc(F)cc3)CC2)cs1	-1.2	9.6	-1.6	-76.0	76.0*
Nc1ccc(C(=O)N2CCCC2)cc1	0.6	0.8	159.0	-12.7	12.7
c1ccc(Cn2nnnc2C(c2cccnc2)N2CCN(c3ccccc3)CC2)cc1 (configuration not stated)	-0.5	79.0*	1.2	14.6	-14.6
CCOc1ccc(Cn2ccnc2)cc1[N+](=O)[O-]	2.2	63.6*	-4.3	19.6	-19.6
CN(C)c1ccc(NC(=O)Nc2csc3ccccc23)cc1	2.5	72.2*	-16.8	-57.3	57.3
CC(=O)Nc1cccc(NC(=O)c2cc(-c3cccnc3)nc3ccc(Cl)cc23)c1	-7.7	14.5	11.5	-73.3	73.3*
COc1cccc(-c2sc3ccc(OC)cc3c2C#CCC(C)O)c1 (configuration not stated)	3.0	44.0	-4.6	-61.2	61.2
O=C(Nc1cccc2ncccc12)c1ccc(-c2ccc(Br)cc2)o1	-3.8	52.7*	-11.3	-1.6	1.6
Cc1cccnc1NC(=O)c1sc2ccccc2c1Cl	6.2	69.2*	3.9	12.1	-12.1
COc1ccc(C)cc1C1=CC(=O)C[C@H](c2ccc(F)cc2)C1	0.7	6.8	-19.3	-17.8	17.8
COc1ccc2c3n(nc2c1)CCN=C3c1cc(Cl)c(N)c(Cl)c1	4.5	61.3*	-1.4	-62.4	62.4
Cc1cc(NC(=O)c2ccccc2)cc(NC(=O)c2ccccc2)c1C	1.2	78.3*	-4.0	-40.5	40.5
CCN(C[C@H]1N[C@@](Cc2ccccc2)(C(=O)OC)[C@H]2C(=O)N(Cc3ccccc3)C(=O)[C@@H]12)S(=O)(=O)c1ccc(-c2ccccc2)cc1	-1.8	-0.1	-15.9	2.7	-2.7
COC(=O)c1sc(Nc2ccccc2)nc1C	9.9*	7.8	1.5	-4.6	4.6
Cc1ccc(NC(=O)C(C)SCc2ccccc2)cc1 (configuration not stated)	2.3	2.3	14.4	-9.7	9.7
Cc1c(C(=O)NCc2ccccc2C(F)(F)F)sc(=O)n1Cc1ccc2c(c1)OCO2	0.3	·	·	·	·
Cc1ccc(S(=O)(=O)/N=C2/C=C(Sc3ncn[nH]3)C(=O)c3ccccc32)cc1	-20.9	57.0*	18.4	-20.3	20.3
NC(=S)NN=C1CCCCC12CCCC2	-3.5	·	·	-75.0	75.0*
COc1ccc([N+](=O)[O-])cc1NC(=O)c1ccc(Br)s1	2.0	51.9*	-13.2	-64.0	64.0
COc1cccc(C(=O)NC(=S)Nc2ccccc2N2CCCC2)c1	-1.7	48.5*	-8.8	-85.0	85.0*
CCOc1cccc(/C=N/NC(=O)c2cccnc2)c1O	-1.6	14.0	9.4	-23.3	23.3
CCOc1ccc(NC(=O)CCn2nc(C)c(S(=O)(=O)N3CCCCC3)c2C)cc1	-0.2	2.5	-2.4	-33.2	33.2
Cc1cccc(C(=O)N(C(=O)c2cccc(C)c2)N(C)C)c1	-0.7	·	·	0.5	-0.5
CCc1ccccc1NC(=O)Nc1cccs1	-1.8	50.0*	-31.3	2.6	-2.6

Screens as filed in PubChem.
